Measured values as given in ChEMBL document CHEMBL4371074, “Discovery of Selective Matriptase and Hepsin Serine Protease Inhibitors: Useful Chemical Tools for Cancer Cell Biology” (J Med Chem, 2019).
The source made the active and inactive calls. The calls are words filed in the database; no cut-off is given here.

What was measured:
Homo sapiens [1] = species: Homo sapiens; assay: Selectivity ratio of Ki(app) for recombinant human N-terminal His6-tagged matriptase catalytic domain expressed in Escherichia coli to Ki(app) for recombinant human C-terminal His10-tagged hepsin catalytic domain
[2] = molecular target: T1, Suppressor of tumorigenicity 14 protein (Homo sapiens, UniProt Q9Y5Y6); assay: Inhibition of recombinant human N-terminal His6-tagged matriptase catalytic domain expressed in Escherichia coli preincubated for 30 mins followed by Boc-QAR-AMC substrate addition and measured for 1 hr by fluorescence assay; settings: read-out: Ki(app)
T1 sequence (Q9Y5Y6 whole entry): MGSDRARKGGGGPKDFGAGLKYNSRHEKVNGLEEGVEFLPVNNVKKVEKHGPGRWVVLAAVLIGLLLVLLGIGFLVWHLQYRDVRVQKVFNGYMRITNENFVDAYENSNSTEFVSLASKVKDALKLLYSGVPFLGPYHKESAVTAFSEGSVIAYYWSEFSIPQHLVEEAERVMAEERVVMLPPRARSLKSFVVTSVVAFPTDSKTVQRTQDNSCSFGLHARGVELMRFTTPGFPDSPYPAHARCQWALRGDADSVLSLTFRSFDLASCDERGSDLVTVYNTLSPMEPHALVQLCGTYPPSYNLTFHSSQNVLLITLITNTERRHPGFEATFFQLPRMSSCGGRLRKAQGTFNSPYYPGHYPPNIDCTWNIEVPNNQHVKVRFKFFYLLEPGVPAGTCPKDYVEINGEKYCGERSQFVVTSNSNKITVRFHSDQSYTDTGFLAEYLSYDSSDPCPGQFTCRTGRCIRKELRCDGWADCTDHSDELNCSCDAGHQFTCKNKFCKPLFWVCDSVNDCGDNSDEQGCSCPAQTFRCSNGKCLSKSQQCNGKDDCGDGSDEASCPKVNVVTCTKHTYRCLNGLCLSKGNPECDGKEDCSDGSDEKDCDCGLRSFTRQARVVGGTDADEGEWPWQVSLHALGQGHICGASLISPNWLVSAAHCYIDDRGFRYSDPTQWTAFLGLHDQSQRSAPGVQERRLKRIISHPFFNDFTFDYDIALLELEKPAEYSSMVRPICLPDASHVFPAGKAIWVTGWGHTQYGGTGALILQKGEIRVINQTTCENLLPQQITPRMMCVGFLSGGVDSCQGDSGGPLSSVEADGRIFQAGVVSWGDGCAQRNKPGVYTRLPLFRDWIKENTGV
Method in brief: (§1)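 HGFA was at 7.5 nM with Boc-QLR-AMC (Km 37 µM). Matriptase was at 0.2 nM and hepsin at 0.3 nM, both with Boc-QAR-AMC (Km 93 and 156 µM). Hepsin was pre-activated for 24 h at 37°C. Eleven inhibitor concentrations (0-20 µM, 2% DMSO) were given 30 min RT before substrate at Km. Fluorescence was read at ex 380/em 460 nm. IC50 came from a four-parameter fit, mean of three experiments.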

Serine protease hepsin [3] = molecular target: T2, Serine protease hepsin (Homo sapiens, UniProt P05981); assay: Inhibition of recombinant human C-terminal His10-tagged hepsin catalytic domain preincubated for 30 mins followed by Boc-QAR-AMC substrate addition and measured for 1 hr by fluorescence assay; settings: read-out: Ki(app); method in brief: as §1
[4] = molecular target: T3, Hepatocyte growth factor activator serine protease (Homo sapiens, UniProt Q04756); assay: Inhibition of HGFA catalytic domain (unknown origin) preincubated for 30 mins followed by Boc-QLR-AMC substrate addition and measured for 1 hr by fluorescence assay; settings: read-out: Ki(app)
T3 sequence (Q04756 whole entry): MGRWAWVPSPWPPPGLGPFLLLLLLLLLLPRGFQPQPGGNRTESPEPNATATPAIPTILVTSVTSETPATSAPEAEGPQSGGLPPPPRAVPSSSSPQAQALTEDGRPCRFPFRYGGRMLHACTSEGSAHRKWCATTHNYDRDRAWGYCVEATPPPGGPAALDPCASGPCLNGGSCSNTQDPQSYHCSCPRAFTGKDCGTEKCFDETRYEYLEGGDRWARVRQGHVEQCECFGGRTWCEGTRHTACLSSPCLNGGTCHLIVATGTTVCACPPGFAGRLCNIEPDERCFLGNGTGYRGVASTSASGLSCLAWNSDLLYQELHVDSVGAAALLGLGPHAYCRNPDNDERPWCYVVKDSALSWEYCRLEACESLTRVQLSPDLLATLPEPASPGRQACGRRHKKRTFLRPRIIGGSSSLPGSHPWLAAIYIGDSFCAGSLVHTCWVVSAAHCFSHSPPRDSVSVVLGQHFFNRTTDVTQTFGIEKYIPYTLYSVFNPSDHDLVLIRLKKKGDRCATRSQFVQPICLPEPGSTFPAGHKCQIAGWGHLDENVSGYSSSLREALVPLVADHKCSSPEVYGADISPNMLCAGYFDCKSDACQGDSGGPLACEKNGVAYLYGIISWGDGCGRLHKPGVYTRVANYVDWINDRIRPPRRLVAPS

Homo sapiens [5] = species: Homo sapiens; assay: Selectivity ratio of Ki(app) for recombinant human C-terminal His10-tagged hepsin catalytic domain to Ki(app) for recombinant human N-terminal His6-tagged matriptase catalytic domain expressed in Escherichia coli
Serine protease hepsin [6] = molecular target: T2, Serine protease hepsin; assay: Inhibition of hepsin (unknown origin) expressed in MCF10A cells assessed as reduction in desmosomal cadherin desmoglein 2 loss at 1 uM after 45 mins by Hoechst 33258 staining based immunofluorescence microscopic method; type: cell-based
Method in brief: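 MCF10A-Indu20-hepsin cells were grown as 2D monolayers on coverslips, with or without doxycycline induction, and pretreated with inhibitor at 1 µM. They were fixed and permeabilized in ice-cold methanol for 5 min and blocked in 0.1% BSA/PBS for 30 min. Staining used anti-desmoglein 2 and anti-hepsin, then Alexa secondaries for 45 min RT, with Hoechst nuclei. Confocal images were scored; cells with pericellular desmoglein 2 on at least two sides counted positive.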

Serine protease hepsin [7] = molecular target: T2, Serine protease hepsin; assay: Inhibition of hepsin (unknown origin) expressed in MCF10A cells preincubated for 30 mins followed by Boc-QRR-AMC substrate addition and measured for 1 hr by fluorescence assay

CC(=O)N[C@@H](CCCCN)C(=O)N[C@@H](CCC(N)=O)C(=O)N[C@@H](CC(C)C)C(=O)N[C@@H](CCCNC(=N)N)C(=O)c1nc2ccccc2s1
Ratio Ki(app) (Homo sapiens [1]): 6.1

CC(C)C[C@H](NC(=O)OCC1c2ccccc2-c2ccccc21)C(=O)N[C@@H](CCCNC(=N)N)C(=O)c1nc2ccccc2s1
Ki [2]: 253 nM | Ki (Serine protease hepsin [3]): 67 nM | Ki [4]: 468 nM | Ratio Ki(app) (Homo sapiens [1]): 3.8

N=C(N)NCCC[C@H](NC(=O)[C@H](CCC(=O)O)NC(=O)OCC1c2ccccc2-c2ccccc21)C(=O)c1nc2ccccc2s1
Ki [2]: 7.2 nM | Ki (Serine protease hepsin [3]): 372 nM | Ki [4]: > 10000 nM | Ratio Ki(app) (Homo sapiens [5]): 52

C[C@@H](O)[C@H](NC(=O)OCC1c2ccccc2-c2ccccc21)C(=O)N[C@@H](CCCNC(=N)N)C(=O)c1nc2ccccc2s1
Ki [2]: 271 nM | Ki (Serine protease hepsin [3]): 180 nM | Ki [4]: > 10000 nM | Ratio Ki(app) (Homo sapiens [1]): 1.5

CC(C)[C@H](NC(=O)OCC1c2ccccc2-c2ccccc21)C(=O)N[C@@H](CCCNC(=N)N)C(=O)c1nc2ccccc2s1
Ki [2]: 18 nM | Ki (Serine protease hepsin [3]): 125 nM | Ki [4]: 4630 nM | Ratio Ki(app) (Homo sapiens [5]): 6.9

N=C(N)NCCC[C@H](NC(=O)[C@H](Cc1ccc(O)cc1)NC(=O)OCC1c2ccccc2-c2ccccc21)C(=O)c1nc2ccccc2s1
Ki [2]: 25 nM | Ki (Serine protease hepsin [3]): 256 nM | Ki [4]: 2960 nM | Ratio Ki(app) (Homo sapiens [5]): 10

CC[C@H](C)[C@H](NC(=O)OCC1c2ccccc2-c2ccccc21)C(=O)N[C@@H](CCCNC(=N)N)C(=O)c1nc2ccccc2s1
Ki [2]: 486 nM | Ki (Serine protease hepsin [3]): 228 nM | Ki [4]: 4300 nM | Ratio Ki(app) (Homo sapiens [1]): 2.1

N=C(N)NCCC[C@H](NC(=O)[C@H](Cc1c[nH]c2ccccc12)NC(=O)OCC1c2ccccc2-c2ccccc21)C(=O)c1nc2ccccc2s1
Ki [2]: 294 nM | Ki (Serine protease hepsin [3]): 302 nM | Ki [4]: 3200 nM | Ratio Ki(app) (Homo sapiens [5]): 1 | Ratio Ki(app) (Homo sapiens [1]): 1

N=C(N)NCCC[C@H](NC(=O)OCC1c2ccccc2-c2ccccc21)C(=O)N[C@@H](CCCNC(=N)N)C(=O)c1nc2ccccc2s1
Ki [2]: 3.9 nM | Ki (Serine protease hepsin [3]): 102 nM | Ki [4]: 8630 nM | Ratio Ki(app) (Homo sapiens [5]): 26

N=C(N)NCCC[C@H](NC(=O)CNC(=O)OCC1c2ccccc2-c2ccccc21)C(=O)c1nc2ccccc2s1
Ki [4]: 9370 nM | Ratio Ki(app) (Homo sapiens [5]): 6390 | inhibition (Serine protease hepsin [6]): inactive | IC50 (Serine protease hepsin [7]): > 10000 nM

N=C(N)NCCC[C@H](NC(=O)[C@H](CO)NC(=O)OCC1c2ccccc2-c2ccccc21)C(=O)c1nc2ccccc2s1
Ki [2]: 4.9 nM | Ki (Serine protease hepsin [3]): 555 nM | Ki [4]: > 10000 nM | Ratio Ki(app) (Homo sapiens [5]): 113

N=C(N)NCCC[C@H](NC(=O)[C@H](CCCCN)NC(=O)OCC1c2ccccc2-c2ccccc21)C(=O)c1nc2ccccc2s1
Ki [2]: 0.22 nM | Ki (Serine protease hepsin [3]): 104 nM | Ki [4]: > 10000 nM | Ratio Ki(app) (Homo sapiens [5]): 473

N=C(N)NCCC[C@H](NC(=O)[C@H](CC(N)=O)NC(=O)OCC1c2ccccc2-c2ccccc21)C(=O)c1nc2ccccc2s1
Ki [4]: 4770 nM | Ratio Ki(app) (Homo sapiens [1]): 62 | inhibition (Serine protease hepsin [6]): Active | IC50 (Serine protease hepsin [7]): 92 nM

CC(=O)N[C@@H](CO)C(=O)N[C@@H](CCCCN)C(=O)N[C@@H](CC(C)C)C(=O)N[C@@H](CCCNC(=N)N)C(=O)c1nc2ccccc2s1
Ki [2]: 3.1 nM | Ratio Ki(app) (Homo sapiens [1]): 19

N=C(N)NCCC[C@H](NC(=O)[C@H](CC(=O)O)NC(=O)OCC1c2ccccc2-c2ccccc21)C(=O)c1nc2ccccc2s1
Ki [2]: 294 nM | Ki (Serine protease hepsin [3]): 98 nM | Ki [4]: > 10000 nM | Ratio Ki(app) (Homo sapiens [1]): 3

C[C@H](NC(=O)OCC1c2ccccc2-c2ccccc21)C(=O)N[C@@H](CCCNC(=N)N)C(=O)c1nc2ccccc2s1
Ki [2]: 0.36 nM | Ki (Serine protease hepsin [3]): 240 nM | Ki [4]: 7980 nM | Ratio Ki(app) (Homo sapiens [5]): 667

N=C(N)NCCC[C@H](NC(=O)[C@H](Cc1ccccc1)NC(=O)OCC1c2ccccc2-c2ccccc21)C(=O)c1nc2ccccc2s1
Ki [2]: 188 nM | Ki (Serine protease hepsin [3]): 764 nM | Ratio Ki(app) (Homo sapiens [5]): 4

N=C(N)NCCC[C@H](NC(=O)[C@@H]1CCCN1C(=O)OCC1c2ccccc2-c2ccccc21)C(=O)c1nc2ccccc2s1
Ki [2]: 0.5 nM | Ki (Serine protease hepsin [3]): 391 nM | Ki [4]: > 10000 nM | Ratio Ki(app) (Homo sapiens [5]): 782

CSCC[C@H](NC(=O)OCC1c2ccccc2-c2ccccc21)C(=O)N[C@@H](CCCNC(=N)N)C(=O)c1nc2ccccc2s1
Ki [2]: 5.4 nM | Ki (Serine protease hepsin [3]): 227 nM

N=C(N)NCCC[C@H](NC(=O)[C@H](Cc1cnc[nH]1)NC(=O)OCC1c2ccccc2-c2ccccc21)C(=O)c1nc2ccccc2s1
Ki [2]: 11 nM | Ki (Serine protease hepsin [3]): 226 nM | Ki [4]: 6120 nM | Ratio Ki(app) (Homo sapiens [5]): 21

N=C(N)NCCC[C@H](NC(=O)[C@H](CCC(N)=O)NC(=O)OCC1c2ccccc2-c2ccccc21)C(=O)c1nc2ccccc2s1
Ki [2]: 0.65 nM | Ki (Serine protease hepsin [3]): 116 nM | Ki [4]: 6830 nM | Ratio Ki(app) (Homo sapiens [5]): 179
